pIC50: −log10 of the molar value. Calls of active or inactive are those of the source.
Experiments:
P388 [1] = assay: Evaluation in vivo against […] cell line for percentage increase in lifespan of drug-treated tumor-bearing animals when treated at 30 mg/kg dose.(ILS); format: functional, Mus musculus
Procedure, shortened: (§1)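 Animals received 10^6 P388 cells intraperitoneally. On day 1, 24 h after inoculation, a single intraperitoneal drug dose was given in 0.1 mL of 30% v/v dimethylacetamide/water. ILS is the percentage increase in lifespan of treated tumor-bearing animals at the optimal dose, defined as the dose giving maximal life extension. ILS above 20% is counted as significant.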

CHO-AA8 = assay: Inhibition of cell growth in culture against Chinese hamster ovary derived cell line, AA8; format: functional, cell-based, Cricetulus griseus
Procedure, shortened: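 AA8 Chinese hamster ovary cells were kept in log phase in Alpha MEM with 10% fetal calf serum and exposed to drug for 18 h. Drug was removed by three washes with fresh medium, then cells were grown a further 72 h. Cell density was read by methylene blue staining. IC50 is the nominal concentration reducing cell density to 50% of controls, with eight controls per plate. Values are means of three determinations.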

Bos taurus = species: Bos taurus; assay: Spectrophotometry for binding to calf thymus DNA in 0.01 M HEPES buffer (pH 7.0) at 25 degree C; format: ADME; details: cattle
[2] = Hypersensitivity factor value is IC50 of (AA8) to that of UV4 where UV4 is a mutant AA8 line lacking the ability to perform incision repair; format: functional
Procedure, shortened: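 HF is IC50(AA8)/IC50(UV4), where UV4 is an AA8 mutant lacking incision repair. Both lines were grown in Alpha MEM with 10% fetal calf serum and given an 18 h drug exposure, then washed and grown 72 h more. Cell density was read by methylene blue staining, and IC50 was set at 50% of control density.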

P388 [3] = assay: Inhibition of cell growth in culture against wild type P388 murine leukemia; format: functional, cell-based, Mus musculus
Procedure, shortened: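 Wild-type P388 murine leukemia cells were kept in log phase in RPMI 1640 with 10% fetal calf serum. Drug was present throughout the 72 h growth period. Final cell density was read by a modified MTT method. IC50 is the nominal concentration reducing cell density to 50% of controls, with eight controls per plate. Values are means of three determinations.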

P388 [4] = assay: Evaluation in vivo against […] cell line for percentage increase in lifespan of drug-treated tumor-bearing animals at 100 mg/kg dose.(ILS); NA=Compound inactive at nontoxic doses; format: functional, organism-based; parameters: dose 100 mg/kg; details: Mus musculus; procedure, shortened: as §1
P388 [5] = assay: Evaluation in vivo against […] cell line for percentage increase in lifespan of drug-treated tumor-bearing animals when treated at 45 mg/kg dose.(ILS); format: functional, Mus musculus; procedure, shortened: as §1
P388 [6] = assay: Evaluation in vivo against […] cell line for percentage increase in lifespan of drug-treated tumor-bearing animals at 30 mg/kg dose.(ILS); NA=Compound inactive at nontoxic doses; format: functional, organism-based; parameters: dose 30 mg/kg; details: Mus musculus; procedure, shortened: as §1
P388 [7] = assay: Evaluation in vivo against […] cell line for percentage increase in lifespan of drug-treated tumor-bearing animals when treated at 225 mg/kg dose.(ILS); format: functional, Mus musculus; procedure, shortened: as §1

Structure (SMILES) | Increase (P388 [1]) [%] | pIC50 (CHO-AA8; Cricetulus griseus, CHO-AA8) | Log K (Bos taurus) | Ratio [2] | pIC50 (P388 [3]; p388) | Increase (P388 [4]) | Increase (P388 [5]) [%] | pIC50 (CHO-AA8; cho-aa8) | Increase (P388 [6]) | pIC50 (P388 [3]; Mus musculus, P388) | Increase (P388 [7]) [%]
C[n+]1ccc(Nc2ccc(Oc3ccc(N(CCCl)CCCl)cc3)cc2)c2ccccc21 | 20 | 6.19 | 6.45 M-1 | 23 |  |  |  |  |  |  | 
C[n+]1ccc(Nc2ccc(C(=O)c3ccc(N(CCCl)CCCl)cc3)cc2)c2ccccc21 |  | 5.55 | 6.61 M-1 | 6.4 | 5.92 | inactive |  |  |  |  | 
C[n+]1ccc(Nc2ccc(C(=O)Nc3ccc(N(CCCl)CCCl)cc3)cc2)c2ccccc21 | 28 | 6.47 | 6.48 M-1 | 17 | 6.31 |  |  |  |  |  | 
C[n+]1ccc(Nc2ccc(Cc3ccc(N(CCCl)CCCl)cc3)cc2)c2ccccc21 |  |  | 6.58 M-1 | 20 | 7.14 |  | 46 | 6.22 |  |  | 
CCN(CCCl)c1ccc(Oc2ccc(Nc3ccnc4ccccc34)cc2)cc1 |  | 5.15 |  | 11.3 |  |  |  |  | inactive | 6.30 | 
O=C(O)CCCc1ccc(N(CCCl)CCCl)cc1 [CHLORAMBUCIL] |  |  |  | 58 |  |  |  |  |  |  | 37

Source: ChEMBL document CHEMBL1125925, “DNA-directed alkylating agents. 4. 4-anilinoquinoline-based minor groove directed aniline mustards” (J Med Chem, 1991)
